This is an account of results in ChEMBL document CHEMBL4513216, “Probing the Open Global Health Chemical Diversity Library for Multistage-Active Starting Points for Next-Generation Antimalarials” (ACS Infect Dis, 2020).

The data set is described as follows: Toxicity liver stage against HepG2, at 10uM. The data set is classed as cell-based. On the set-up: test concentration 10 uM, cell line HepG2-A16-CD81EGFP. The note with it: human, HepG2-A16-CD81EGFP cells; read-out: INHIBITION
Summed up: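 Uninfected HepG2-A16-CD81EGFP cells, 3 × 10^3 per well, 1536-well, plated on prespotted compound at 10 μM final, parasite-free screening media added to match infected plates; puromycin 10 μM positive, DMSO 0.5% negative; run in parallel with 48 h PbLuc assay at 37 °C, 5% CO2; viability by CellTiter-Glo luminescence, normalized to controls.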
In the case of `Cc1cccc(-c2noc([C@@H]3C[C@@H](O)CN3C3CCOCC3)n2)c1`, the cytotoxicity at 10 µM worked out at 4.9%. Next, `CC(C)c1ccc(-n2ncc(C(=O)NCC3COC(C)(C)O3)c2N)cc1` (stereo not given): -0.726%; `Cc1ccc(-n2ncc(C(=O)NC3CC(C)(C)NC(C)(C)C3)c2N)cc1`: -4.2%.

On to `COCC(=O)N1CCC(=O)N(C2CCCC2)Cc2ccccc21`, for which the cytotoxicity at 10 µM was -5.2%. As for `O=C(Nc1ccccn1)C1(n2cnnn2)CCCCC1`, the cytotoxicity at 10 µM was -7.03%. As for `O=C(CNC(=O)N1CCN(c2cccc(Cl)c2)CC1)Nc1ccccn1`, the cytotoxicity at 10 µM is -0.74%. Under `COCCn1ccc(=O)c(OCC(=O)Nc2cccc(Cl)c2)c1C` stands 2.16%. With `NC(=O)Cn1c(CO)cnc1SCC(=O)NCc1ccccc1Cl`, the cytotoxicity at 10 µM was -4.24%.

As to `CCOC(=O)CCC(=O)N1CCC(Oc2ncccc2Cl)CC1`, the cytotoxicity at 10 µM was -5.57%. Under `O=C1CCC2(CCCN(C(=O)Cc3ccccn3)C2)N1` (stereo not given) stands 4%; under `O=C(CC1CC1)N1CCC2(COCc3cnc(-c4ccccc4)nc32)C1` (stereo not given), 2.02%. Under `COCCNC(=O)Cn1c(-c2ccc(F)cc2)nc(C)c(CCO)c1=O` stands -15%; under `CC/N=c1\nc(NCC)nc2n1C(O)(Nc1cc(C)ccc1C)CS2` (stereo not given), 10.3%. Under `Oc1nc(N2CCOCC2)nc2nccc(-c3ccccn3)c12` stands 7.52%; under `O=C1CC(c2ccncc2)c2c(c(C(=O)O)cn2-c2ccc(F)cc2)N1` (stereo not given), 10.1%. For `O=C(NC[C@H]1OC[C@@H]2CCN(C(=O)c3ccco3)C[C@@H]21)C1CC1`, the cytotoxicity at 10 µM is -6.2%.

As for `O=C(c1ccco1)N1CCC2(CCOC2)C1` (stereo not given), the cytotoxicity at 10 µM is -3.65%. `CCN(CC)C(=O)c1nnc2ccc(N3CCOCC3)cc2n1`: the cytotoxicity at 10 µM came to 5.37%. Under `Cc1ncc(C(=O)N2CC(C(=O)N3CCOCC3)C2)c(C)n1` stands 3.54%; under `Cn1nc(Cl)cc1C(=O)N1CCC(C(=O)c2nc3ccccc3s2)CC1`, 3.34%; under `O=C(c1cc[nH]n1)N1CCCC1c1cc(Nc2ccccn2)n[nH]1` (stereo not given), -13.8%. Next, `Cc1cnc(N)c(C(=O)C2CCN(C(=O)c3cnc(C)cn3)CC2)c1`: -19.7%; `Cc1ccc(=O)n(CC2(O)CCN(Cc3cccs3)CC2)n1`: -5.72%. As to `CNC(=O)c1ccc(C2CN(C(=O)c3c[nH]nc3C)CCO2)nc1` (stereo not given), the cytotoxicity at 10 µM is -19.3%. On to `CC(C)(CNC(=O)Nc1ccc(S(=O)(=O)C(F)F)cc1)N1CCOCC1`, for which the cytotoxicity at 10 µM stood at 4.44%. As to `Cc1ccc(-n2cc(C(=O)NCc3nnc4n3CCCCC4)nn2)cc1`, the cytotoxicity at 10 µM was -3.32%. Under `N#Cc1cc(F)ccc1NCc1ccc(Cn2cncn2)cc1` stands 8.75%; under `CCN(CC)C(=O)C1(NCc2nc(C)c(C)o2)CCCCC1`, 2.5%. Regarding `O=C(NC1(C(=O)O)CCCCC1)C1Cc2ccccc2O1` (stereo not given), the cytotoxicity at 10 µM is 10.9%. `CC1COCCN1C(=O)COc1cccc(Oc2ccccn2)c1` (stereo not given): the cytotoxicity at 10 µM was -5.15%.

As for `CN(C1CCCCC1)S(=O)(=O)NCC1Cc2ccccc2O1` (stereo not given), the cytotoxicity at 10 µM stood at 4.19%. Take `CSc1ncccc1C(=O)NC(C)c1cccc(N2CCOC2=O)c1` (stereo not given): the cytotoxicity at 10 µM is -9.05%. Under `CC(C)n1cnnc1CNC(=O)c1cnn(-c2ccccc2)c1` stands 11.9%; under `Cc1nc(-c2ccc(S(=O)(=O)N3CCC=C(F)C3)cc2)co1`, 13.4%. Under `CCN(CC)C1CCN(C(=O)NCc2cccc(-n3ccnc3)c2)C1` (stereo not given) stands -4.45%. Take `Cn1cc(C(=O)CC2CCCN2C(=O)c2ccn3ccnc3c2)cn1` (stereo not given): the cytotoxicity at 10 µM is -5.81%. Regarding `COCC1CCN(CCCc2cccc(OC)c2)CC1`, the cytotoxicity at 10 µM was -11%. Next, `Cc1nn(C)c(C)c1C(=O)NCc1cc(N(C)C)nc2ccccc12`: -1.08%.

In the case of `CC(NC(=O)c1ccnc(C2CC2)n1)C1(N2CCOCC2)CCCC1` (stereo not given), the cytotoxicity at 10 µM worked out at 4.21%.

With `CC(C)(C)c1n[nH]c(C2CN(C(=O)c3cc(C4CC4)[nH]n3)CCO2)n1` (stereo not given), the cytotoxicity at 10 µM is -7.2%. As to `CC(C)CC(CCO)CNC(=O)N1CCC1(C)C` (stereo not given), the cytotoxicity at 10 µM is -3.25%. Regarding `CCOc1ccccc1C(CC(=O)O)NC(C)=O` (stereo not given), the cytotoxicity at 10 µM was -4.19%. For the molecule `Cc1nn(C)c(C)c1OCC(=O)N1CCC(O)(C(F)(F)F)CC1`, the cytotoxicity at 10 µM is -5.09%.

On to `Cc1ccc(F)c(OC2CCCN(c3cnn(C)c3)C2=O)c1` (stereo not given), for which the cytotoxicity at 10 µM is -6.43%. Under `CC(Cn1cncn1)NC(=O)Nc1ccc(F)cc1OCC1CC1` (stereo not given) stands 4.34%; under `N#CCCN(c1ccccc1)S(=O)(=O)CC1CCCCO1` (stereo not given), -4.69%; under `CC(C)Cc1ccc(S(=O)(=O)NCCCN2CCNC(=O)C2)cc1`, -4.36%. Under `O=C(NCc1ccccn1)Nc1ccc2[nH]nnc2c1` stands 6.77%.

For the molecule `CC(C)(C)CN(CCC#N)C(=O)Cc1ccc(-n2cnnn2)cc1`, the cytotoxicity at 10 µM was found to be 1.18%.

Take `CN(C)c1ccc(NC(=O)NCc2ccc(Cl)s2)cn1`: the cytotoxicity at 10 µM stood at 6.43%. Consider `Cn1cnc2c1CCN(Cc1c(Cl)ccc3cccnc13)C2`, for which the cytotoxicity at 10 µM amounted to 5.55%. As to `CC(C)OCCCNC(=O)N(C)C(C)c1ccc(-n2cncn2)cc1` (stereo not given), the cytotoxicity at 10 µM worked out at 4.08%. With `CC(O)CN1CCN(CCOCC(F)(F)F)CC1` (stereo not given), the cytotoxicity at 10 µM is -3.51%. For the molecule `CC(=O)N(C)CC(=O)Nc1ccc(C)cc1OCc1ccccc1`, the cytotoxicity at 10 µM was determined as 2.22%.

As for `CN1CCC(CNC(=O)c2cccc(NC(N)=O)c2)c2ccccc21` (stereo not given), the cytotoxicity at 10 µM was determined as 3.86%. Under `Cc1sc(CNS(N)(=O)=O)nc1-c1ccc(Cl)cc1` stands -7.45%. Next, `CS(=O)(=O)N1CCC(Nc2ccnc3ccc(Cl)cc23)CC1`: 54.3%. Take `CSCC(=O)NS(=O)(=O)c1ccc(C#N)c(C(F)(F)F)c1`: the cytotoxicity at 10 µM was 17.2%. Consider `COc1cc2ccn(CCS(C)(=O)=O)c(=O)c2cc1F`, for which the cytotoxicity at 10 µM worked out at 18.5%. Under `O=C(O)c1ccc(F)c(S(=O)(=O)Nc2c(F)cccc2-n2cccn2)c1` stands -5.59%; under `NC(=O)C1CCN(C(=O)NCc2ccccc2Cn2cncn2)CC1`, 3.98%; under `CNc1cc(N2CCCC2CNCc2ccccn2)ncn1` (stereo not given), 7.31%. As to `Cc1cc(C)n(C2CCCN(C(=O)c3ccc(F)cc3F)C2)n1` (stereo not given), the cytotoxicity at 10 µM was 0.743%.

For the molecule `O=C(c1cccnc1)N1CCC2(CC1)CCN(Cc1ccccn1)C2=O`, the cytotoxicity at 10 µM is 2.78%. Under `CC(C)c1nnc(CN2CCC3(CC2)Nc2ccccc2NC3=O)o1` stands -1.48%.

Turning to `CCCN1CC2(CCN(C)CC2)CC1C(=O)NCCn1cccn1` (stereo not given), the cytotoxicity at 10 µM was -5.46%. Under `Cc1ccccc1-n1cc(CNc2ncnc3c2CCNCC3)cn1` stands 1.25%.

`CS(=O)(=O)c1ccc(-c2cc(C3CC3)c(C#N)c(N)n2)cc1`: the cytotoxicity at 10 µM was -8.11%. Next, `c1ccc2oc(N3CCCC4(CCOC4)C3)nc2c1` (stereo not given): -6.27%; `CC(C)C(O)C(=O)N1CCC2(CC1)c1nc[nH]c1CCN2S(C)(=O)=O` (stereo not given): -0.232%; `c1ccn2c(C3CCCN(c4ncnc5c4CCNC5)C3)nnc2c1` (stereo not given): -7.94%. Under `Cc1ccccc1CN1CCN(C(=O)CN2CCOC2=O)CC1` stands -8.03%. Next, `CC(C)[C@@H](N)C(=O)NCc1cccnc1N1CCc2ccccc2C1`: 11%; `COc1ccc(F)c(F)c1CN1CCN(CC(C)C)C(=O)C1C` (stereo not given): -6.29%. Regarding `CN(C)c1ccccc1C(=O)N1C[C@@H](CN2CCOCC2)[C@@H](CO)C1`, the cytotoxicity at 10 µM is -4.09%.

As for `CC(C)c1n[nH]c(C2CN(C(=O)c3cc(C4CC4)[nH]n3)CCO2)n1` (stereo not given), the cytotoxicity at 10 µM was -5.95%. Turning to `Cc1noc(C)c1C(=O)NCC(c1cccc(F)c1)N(C)C` (stereo not given), the cytotoxicity at 10 µM was -13.1%. For the molecule `CCn1ccnc1CN1CCCN(C(=O)Cn2nc(C)cc2C)CC1`, the cytotoxicity at 10 µM is -0.505%. Under `Cc1ccccc1NC(=O)c1cncc(C2CCNCC2)n1` stands 1.54%. With `CCOc1ccc(Br)cc1-c1cc(N)[nH]n1`, the cytotoxicity at 10 µM was -2.97%. Regarding `Fc1ccc(C2(CNC3=NCCCN3)CCC2)cc1`, the cytotoxicity at 10 µM is 7.2%. Under `O=C1NC(c2ccccc2)=N[C@@]12CC[C@@H]1CN(Cc3ccccc3)C[C@@H]12` stands -5.23%. For `COC[C@]12COC[C@H]1CN(Cc1ccc3ccccc3n1)C2`, the cytotoxicity at 10 µM is 11.9%. With `CN(C)C(=O)CN1CCC2(CCN(Cc3nccs3)CC2)C1=O`, the cytotoxicity at 10 µM was found to be 1.31%.

On to `O=S(=O)(C1CC1)N1CCO[C@H]2[C@H](Oc3cccnc3)CC[C@@H]21`, for which the cytotoxicity at 10 µM was -0.24%. Next, `Cc1n[nH]c2ncc(CNC3CCN(Cc4ccccn4)CC3)cc12`: 7.14%; `Cc1noc(C)c1CN1CCN(C)c2ncccc2C1`: -77%; `Cc1ccc(CNC(=O)c2nc3c(o2)CN(C(=O)c2cccnc2)C3)o1`: 0.109%. Under `Cc1nc(CN2C[C@@H]3CN(C(=O)C4(C#N)CC4)C[C@@H]3C2=O)cs1` stands -70.7%; under `CN(Cc1cccnc1)C1CC2(CCN(c3ncccn3)CC2)C1`, -3.31%. Regarding `CCOC[C@@H]1CC[C@H]2[C@H](CCN2Cc2c(C)noc2C)O1`, the cytotoxicity at 10 µM was 10.5%. As to `Oc1cccc(CN2C[C@@H]3CC[C@H]2CN(Cc2ccncc2)C3)c1`, the cytotoxicity at 10 µM is -131%. Next, `COCCC(=O)N1C[C@@H]2CC[C@H]1CN(C1Cc3ccccc3C1)C2`: -7.43%; `COc1ncccc1CN1CCC2[C@H]1CCN2CCN(C)C` (stereo not given in full): 2.77%; `Cc1cc(C(=O)NC2CCC3(CCC(=O)N3)CC2)no1` (stereo not given): 4.23%.
